STAT3 act: increases IL-6 driven STAT3 reporter signal | activation (% of control), % at 5.6 µM | AID 871 | U3A cells, IL-6 STAT3-luciferase reporter, luminescence; 100% = signal with IL-6 EC80 alone | 190,000 compounds, 0.91% hits;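 active = activation above the screen-wide mean of compound activation plus 3 SD, cut at about 130% in these data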;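 also: 0% = background luminescence of wells with medium and substrate only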
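Material: human U3A cells carrying STAT3-luciferase construct. Measured by: reporter luminescence signal. Timing: compound 1 h, then IL-6 6 h at 37 °C.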
thrombin 1536: inhibitors of human thrombin; P00734; alpha-thrombin, Boc-VPR-AMC fluorogenic substrate cleavage; inhibition, % at 5 µM; 220,000 compounds, 0.26% hits; AID 1046;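 active = inhibition at or above 40%; inactive = inhibition below 40%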;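 also: 0% = enzyme with no compound and 100% = wells without enzyme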
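System: Human alpha-thrombin protein | Medium: pH 7.5 Tris (50 mM) with NaCl 150 mM, Tween 20 0.05% | Times: Enzyme reaction carried out at room temperature | Detection: AMC fluorescence, 355/460 nm | Evaluation: Percent inhibition scaled between no-compound controls and no-enzyme blanks | Benchmarks: Enzyme without compound as high, wells lacking enzyme as low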
FXIa inh 1536: inhibitors of human coagulation factor XIa | 220,000 compounds, 0.14% hits | purified FXIa, Boc-Glu-Ala-Arg-AMC fluorogenic substrate | inhibition, % at 5 µM | P03951 | AID 798;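 active = inhibition of at least 40%; inactive = inhibition below 40%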;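 also: fluorescence of freed AMC excited at 355 nm; 0% = enzyme without compound and 100% = no enzyme blank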
Target sequence (P03951 19-387 limits assumed): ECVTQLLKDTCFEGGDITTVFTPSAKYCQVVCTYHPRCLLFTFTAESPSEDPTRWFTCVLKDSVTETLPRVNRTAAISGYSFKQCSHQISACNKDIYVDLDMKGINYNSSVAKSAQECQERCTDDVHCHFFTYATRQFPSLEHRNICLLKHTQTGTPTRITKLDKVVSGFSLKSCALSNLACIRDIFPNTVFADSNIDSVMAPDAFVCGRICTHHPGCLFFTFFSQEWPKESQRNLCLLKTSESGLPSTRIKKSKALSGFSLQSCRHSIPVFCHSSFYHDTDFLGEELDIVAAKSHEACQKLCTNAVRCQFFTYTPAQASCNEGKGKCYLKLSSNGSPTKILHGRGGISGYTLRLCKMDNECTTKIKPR
Target sequence (P03951 388-625 limits assumed): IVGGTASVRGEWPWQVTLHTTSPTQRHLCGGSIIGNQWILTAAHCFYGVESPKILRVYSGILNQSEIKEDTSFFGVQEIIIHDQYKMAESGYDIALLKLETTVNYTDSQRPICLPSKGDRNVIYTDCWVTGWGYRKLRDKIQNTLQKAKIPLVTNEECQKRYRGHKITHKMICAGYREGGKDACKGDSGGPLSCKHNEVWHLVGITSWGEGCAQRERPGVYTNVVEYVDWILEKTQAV
KLK5 inh: blocks human kallikrein 5 protease activity | Q9Y337 | recombinant hK5, fluorogenic AMC substrate cleavage | AID 873 | inhibition, % at 5 µM | 210,000 compounds, 0.59% hits;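 active = inhibition of 40% or more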;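 also: 0% = enzyme controls without compound and 100% = no-enzyme blanks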
FXIIa inh 1536: blocks human coagulation factor XIIa protease activity; inhibition, % at 5 µM; AID 800; 220,000 compounds, 0.3% hits; purified FXIIa, Boc-QGR-AMC fluorogenic substrate, 2 h; in the data active = inhibition above about 40%;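 also: 0% = enzyme with no compound and 100% = blank without enzyme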
AHR act: activates the human aryl hydrocarbon receptor; P35869; AHR-responsive luciferase reporter cells, luminescence; activation, % at 5 µM; 320,000 compounds, 2.5% hits; AID 2796; in the data active = activation above about 47%;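 also: 0% = vehicle wells and 100% = reference agonist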
* hit, by the source's call. Hits are enriched below; roughly 3.5% of the tested compounds scored in any of these assays.

How did O=C1c2ccccc2S(=O)(=O)c2cc(N3CCc4ccccc4C3)ccc21 do in these assays?
AHR act: 28

Results for Clc1ccc(Sc2cc(Cl)c(-c3ccccc3)nn2)cc1 ?
STAT3 act: 142*; thrombin 1536: 0; FXIa inh 1536: 3; KLK5 inh: -17; FXIIa inh 1536: 8; AHR act: 13

Results for Cc1nn(-c2cccc(Cl)c2)c2nc(-c3ccco3)cc(C(=O)O)c12 ?
STAT3 act: 116; thrombin 1536: 2; FXIa inh 1536: 5; KLK5 inh: -13; FXIIa inh 1536: 10; AHR act: 15

What do the screens show for `CC1=NN(C(N)=S)C(=O)C1N=Nc1cccc2ccccc12` (stereo unspecified)?
STAT3 act: 114; FXIa inh 1536: 3; KLK5 inh: -2; FXIIa inh 1536: 5; AHR act: 93*

How did c1coc(-c2nc(-c3ccco3)c(-c3ccco3)nc2-c2ccco2)c1 do in these assays?
STAT3 act: 112; thrombin 1536: 32; FXIa inh 1536: 25; KLK5 inh: 71*; FXIIa inh 1536: -8; AHR act: 1

Results for C/C(CC(=O)NCCCN1CCOCC1)=N\NC(=O)COc1ccc(C)cc1 ?
STAT3 act: 107; thrombin 1536: 11; FXIa inh 1536: 3; KLK5 inh: 47*; FXIIa inh 1536: 24; AHR act: -1

What do the screens show for `Cc1ccc(-c2cc(C(F)(F)F)c(C#N)c(SCC(=O)O)n2)cc1`?
STAT3 act: 135*; thrombin 1536: 1; FXIa inh 1536: 12; KLK5 inh: 16; FXIIa inh 1536: 13; AHR act: 22

How did COc1ccc2nc(/N=C/c3c(C)[nH]n(-c4ccc(C)cc4)c3=O)sc2c1 do in these assays?
STAT3 act: 119; thrombin 1536: -2; FXIa inh 1536: 8; KLK5 inh: -58; FXIIa inh 1536: 4; AHR act: 52*

How did CC(=O)C1=C(C)NC(SCC(=O)c2ccccc2)=C(C#N)C1c1ccco1 (stereo unspecified) do in these assays?
STAT3 act: 82; thrombin 1536: -5; FXIa inh 1536: 0; KLK5 inh: 13; FXIIa inh 1536: 5; AHR act: 107*

Results for Cc1c(C(=O)N(Cc2ccccc2)C(C)C)cnn1-c1ccccc1 ?
thrombin 1536: -3; FXIa inh 1536: 0; KLK5 inh: 0; FXIIa inh 1536: 8; AHR act: 1

What do the screens show for `COc1ccc(NC(=O)Nc2nc(C)cc(C)n2)c(OC)c1`?
thrombin 1536: -12; FXIa inh 1536: -4; KLK5 inh: -2; FXIIa inh 1536: -1; AHR act: 41

How did Cn1c2ccccc2c2cc(C(=O)N3CCN(CCO)CC3)sc21 do in these assays?
STAT3 act: 116; thrombin 1536: 1; FXIa inh 1536: 1; KLK5 inh: 5; FXIIa inh 1536: 13; AHR act: 68*

What do the screens show for `O=C1CS/C(=N/N=C/c2c[nH]c3ccccc23)N1`?
thrombin 1536: -1; FXIa inh 1536: 1; KLK5 inh: 3; FXIIa inh 1536: 9; AHR act: 78*

What do the screens show for `c1ccc(-c2cc3c(ccc4nonc43)nn2)cc1`?
STAT3 act: 114; thrombin 1536: -2; FXIa inh 1536: -2; KLK5 inh: 4; FXIIa inh 1536: 11; AHR act: 48*

How did COc1ccccc1CNCC(=O)N1CC(=O)Nc2ccccc21 do in these assays?
STAT3 act: 100; thrombin 1536: -3; FXIa inh 1536: -1; KLK5 inh: 0; FXIIa inh 1536: 8; AHR act: 60*

Results for Cc1cc(C)n(-c2ccc(Cl)c(C(=O)Nc3ccc(-c4nnc5n4CCCCC5)cc3)n2)n1 ?
STAT3 act: 101; thrombin 1536: 5; FXIa inh 1536: -6; KLK5 inh: 1; FXIIa inh 1536: -12; AHR act: -2

How did Cc1c(Cl)c(C(=O)N2CCCCCC2)nn1C do in these assays?
AHR act: -1

How did N#Cc1ccccc1NC(=S)NC(=O)c1cccnc1 do in these assays?
AHR act: 9

What do the screens show for `O=C(NCc1nc2ccccc2[nH]1)C1=C[C@H](c2ccc(C(F)(F)F)cc2)C[C@H](OCCCCO)O1`?
AHR act: 22

Results for O=C(Nc1cccnc1)Nc1cccc([N+](=O)[O-])c1 ?
AHR act: 77*

Results for Cc1c(C(=O)N2CCOCC2)sc2ncnc(N3CCc4ccccc4C3)c12 ?
STAT3 act: 102; thrombin 1536: 2; FXIa inh 1536: 17; KLK5 inh: 7; FXIIa inh 1536: 45*; AHR act: 28

How did C/C(Cc1ccccc1)=N\NC(=O)CNC(=O)c1cccc(Cl)c1 do in these assays?
thrombin 1536: 4; FXIa inh 1536: 8; KLK5 inh: -1; FXIIa inh 1536: -3; AHR act: 0

Results for CN(C)S(=O)(=O)Oc1ccsc1C(=O)Nc1ccccc1Cl ?
STAT3 act: 109; thrombin 1536: -5; FXIa inh 1536: 1; KLK5 inh: -2; FXIIa inh 1536: 8; AHR act: 6

Results for CC1CCN(c2ccccc2NC(=S)NC(=O)C(C)(C)C)CC1 ?
STAT3 act: 108; thrombin 1536: 0; FXIa inh 1536: -3; KLK5 inh: -9; FXIIa inh 1536: 4; AHR act: -1

What do the screens show for `CC(C)n1cnc2c(Nc3cccc(Cl)c3)nc(NCCCO)nc21`?
thrombin 1536: -5; FXIa inh 1536: 1; KLK5 inh: 2; FXIIa inh 1536: 7; AHR act: 69*

How did CSc1ccc(C2C(C(=O)c3ccco3)=C(O)C(=O)N2c2nnc(SC)s2)cc1 (stereo unspecified) do in these assays?
AHR act: 8

Results for Oc1c(Cl)cc(Cl)cc1C=Nc1cc(C(F)(F)F)ccc1N1CCc2ccccc2C1 ?
thrombin 1536: -2; FXIa inh 1536: 8; KLK5 inh: 3; FXIIa inh 1536: 8; AHR act: 68*

What do the screens show for `COc1ccc(CCNC(=O)CN2C(=O)c3cccc4cccc(c34)C2=O)cc1OC`?
STAT3 act: 99; thrombin 1536: -5; FXIa inh 1536: -3; KLK5 inh: -11; FXIIa inh 1536: 7; AHR act: 4

What do the screens show for `CCCOC(=O)c1ccc(Oc2cn[nH]c2-c2ccc(OCC(=O)NN)cc2O)cc1`?
thrombin 1536: 13; FXIa inh 1536: 43*; KLK5 inh: 41*; FXIIa inh 1536: 30; AHR act: 8

What do the screens show for `Cc1ccc2nc(SC(C)C(=O)N3CCOCC3)[nH]c2c1` (stereo unspecified)?
STAT3 act: 115; thrombin 1536: -4; FXIa inh 1536: -1; KLK5 inh: -1; FXIIa inh 1536: 7; AHR act: 50*

Results for Fc1ccc2cc(-c3ccccc3F)ncc2c1 ?
AHR act: 76*

How did CS(=O)(=O)N(Cc1ccccc1)c1ccc(C(=O)NC2CCCCC2O)cc1 (stereo unspecified) do in these assays?
STAT3 act: 103; thrombin 1536: 18; FXIa inh 1536: -5; KLK5 inh: 14; FXIIa inh 1536: 106*; AHR act: 10

How did Cc1ccc2[nH]c3c(=O)n(CC(=O)N4CCN(C)CC4)ncc3c2c1 do in these assays?
AHR act: 3
